Active and inactive are the calls of the source. The calls are words filed in the database; no cut-off is given here.
Key:
[1] = Drug uptake in HEK293 cells at 2 uM after 4 hrs using fluorescein labeled compound by flow cytometric analysis; format: ADME, cell-based; conditions: human, hek293, 4 h
Procedure, shortened: (§1)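 Adherent cells were exposed to fluorescein-labeled peptide at 2 μM for 4 h in serum-free medium. Trypan blue (0.4% end concentration) was added before flow cytometry to quench surface-bound fluorescence. Intracellular signal was normalized to carboxyfluorescein-labeled R9, as the mean ± SD of two independent experiments.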

[2] = Drug uptake in human HeLa cells at 2 uM after 4 hrs using fluorescein labeled compound by flow cytometric analysis; format: ADME, cell-based; procedure, shortened: as §1
[3] = test system: Enterococcus faecalis; assay: Antibacterial activity against Enterococcus faecalis ATCC 29212 after 22 hrs by resazurin based broth dilution assay; format: functional; conditions: ATCC 29212, 22 h
Procedure, shortened: (§2)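 Standard broth dilution assay determining MIC against two Gram-negative and two Gram-positive strains. Values are the mean of two independent experiments.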

[4] = test system: Staphylococcus aureus; assay: Antibacterial activity against Staphylococcus aureus ATCC 25923 after 22 hrs by resazurin based broth dilution assay; format: functional; conditions: ATCC 25923, 22 h; procedure, shortened: as §2
[5] = test system: Pseudomonas aeruginosa; assay: Antibacterial activity against Pseudomonas aeruginosa ATCC 27853 after 22 hrs by resazurin based broth dilution assay; format: functional; conditions: ATCC 27853, 22 h; procedure, shortened: as §2
[6] = test system: Escherichia coli; assay: Antibacterial activity against Escherichia coli ATCC 25922 after 22 hrs by resazurin based broth dilution assay; format: functional; conditions: ATCC 25922, 22 h; procedure, shortened: as §2
[7] = test system: Lipid bilayer; assay: Binding affinity to POPC/POPG lipid vesicles assessed as induction of membrane leakage at peptide to lipid ratio of 1:25 at transmembrane potential of -120 mV after 30 mins by spectroflurimetric analysis
Procedure, shortened: (§3)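 Large unilamellar vesicles (100 nm extrusion) of POPC or POPC/POPG (3/1, mol/mol) were loaded with ANTS dye and DPX quencher, and leakage was read by fluorescence dequenching. Lipid was 50 μM and peptide 2 μM (1:25), incubated 30 min at 30 °C. For lines 6 and 8, a −120 mV potential (negative inside) was set with valinomycin and outside K+ replaced by Na+.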

[8] = test system: Lipid bilayer; assay: Binding affinity to POPC/POPG lipid vesicles assessed as induction of membrane leakage at peptide to lipid ratio of 1:25 after 30 mins by spectroflurimetric analysis; procedure, shortened: as §3
[9] = test system: HEK293; assay: Cytotoxicity against HEK293 cells at 2 uM after 4 hrs using fluorescein labeled compound by flow cytometric analysis; format: cell-based; conditions: human, hek293, 4 h
[10] = test system: HeLa; assay: Cytotoxicity against human HeLa cells at 2 uM after 4 hrs using fluorescein labeled compound by flow cytometric analysis; format: cell-based
[11] = test system: Lipid bilayer; assay: Binding affinity to POPC lipid vesicles assessed as induction of membrane leakage at peptide to lipid ratio of 1:25 at transmembrane potential of -120 mV after 30 mins by spectroflurimetric analysis; procedure, shortened: as §3
[12] = test system: Lipid bilayer; assay: Binding affinity to POPC lipid vesicles assessed as induction of membrane leakage at peptide to lipid ratio of 1:25 after 30 mins by spectroflurimetric analysis; procedure, shortened: as §3

Drug uptake [1]	Drug uptake [2]	MIC [3] [µg/mL]	MIC [4] [µg/mL]	MIC [5] [µg/mL]	MIC [6] [µg/mL]	Activity [7]	Activity [8]	Activity [11] [%]	Activity [12] [%]	Compound	Activity [9]	Activity [10]
Active	Active	–	–	–	–	–	–	–	–	N=C(N)NCCC[C@H](NC(=O)[C@H](CCCNC(=N)N)NC(=O)[C@H](CCCNC(=N)N)NC(=O)[C@H](CCCNC(=N)N)NC(=O)[C@H](CCCNC(=N)N)NC(=O)[C@H](CCCNC(=N)N)NC(=O)[C@H](CCCNC(=N)N)NC(=O)[C@H](CCCNC(=N)N)NC(=O)[C@@H](N)CCCNC(=N)N)C(=O)O	–	–
Active	Active	256	16	256	16	Active	Active	–	–	H-KLALKALKALKAALKLA-NH2	Non-Toxic	Non-Toxic
Active	Active	32	32	64	32	–	–	100	100	H-QQRKRKIWSILAPLGTTLVKLVAGIG-NH2	Non-Toxic	Non-Toxic
Active	Active	> 256	> 256	> 256	> 256	inactive	inactive	–	–	H-AAVLLPVLLAAP-NH2	Non-Toxic	Non-Toxic
Active	Active	64	16	> 256	256	Active	Active	–	–	H-PLILLRLLRGQF-NH2	Non-Toxic	Non-Toxic

From ChEMBL document CHEMBL4017525, “Lactam-Stapled Cell-Penetrating Peptides: Cell Uptake and Membrane Binding Properties” (J Med Chem, 2017)
